Reference: ChEMBL document CHEMBL1131003, “Nonsymmetric P2/P2' cyclic urea HIV protease inhibitors. Structure-activity relationship, bioavailability, and resistance profile of monoindazole-substituted P2 analogues” (J Med Chem, 1998)

Experiments:
MT2 = test: Antiviral potency evaluated by measuring accumulation of viral RNA transcripts 3 days after infection of MT-2 cells with HIV-1 RF; type: functional; conditions: Homo sapiens, MT2, 72 h
[1] = target: Human immunodeficiency virus type 1 protease (Human immunodeficiency virus 1, UniProt Q72874); test: Inhibitory activity against HIV protease
Procedure, shortened: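 Ki for HIV protease, measured by cleavage of a fluorescent substrate with HPLC analysis, following the earlier method.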

[2] = target: Human immunodeficiency virus type 1 protease (Human immunodeficiency virus 1) (UniProt Q72874); test: Antiviral activity against mutant virus HIV-1 mutant (84V) strain; type: functional
Procedure, shortened: (§1)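 I84V single and I84V/V82F double mutant HIV-1, both from in vitro selection under a cyclic urea inhibitor. IC90 measured by yield reduction assay.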

[3] = target: Human immunodeficiency virus type 1 protease (Human immunodeficiency virus 1) (UniProt Q72874); test: Antiviral activity against mutant virus HIV-1 mutant (84V/82F) strain; type: functional; procedure, shortened: as §1
[4] = Peak plasma concentration was measured in dogs; type: ADME, organism-based, Canis lupus familiaris; conditions: dog
[5] = target: Human immunodeficiency virus type 1 protease (Human immunodeficiency virus 1) (UniProt Q72874); test: Antiviral activity against ritonavir virus (HIV-1 mutated at 46I/63P/71V/82F/84V and resistant to ritonavir); type: functional
Procedure, shortened: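 Mutant HIV-1 viruses carrying protease substitutions seen in ritonavir- or indinavir-treated patient isolates; the ritonavir virus carries 46I/63P/71V/82F/84V. IC90 read from a viral p24 readout, following the earlier method.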

[6] = target: Human immunodeficiency virus type 1 protease (Human immunodeficiency virus 1) (UniProt Q72874); test: Antiviral activity against indinavir virus (HIV-1 mutated at 10R/63P/71V/82T/84V and resistant to indinavir)

Structure (SMILES) | IC90 (MT2) | Ki [1] | other results
O=C1N(Cc2cccc(Cn3cncn3)c2)[C@H](Cc2ccccc2)[C@H](O)[C@@H](O)[C@@H](Cc2ccccc2)N1Cc1ccc2[nH]ncc2c1 | 35 nM | 0.054 nM | 
N=C(NO)c1cccc(CN2C(=O)N(Cc3cccc(/C(N)=N/O)c3)[C@H](Cc3ccccc3)[C@H](O)[C@@H](O)[C@H]2Cc2ccccc2)c1 | 300 nM | < 0.01 nM | IC90 mutant/IC90 WT [2]: 1; IC90 mutant/IC90 WT [3]: 0.7
CCNC(=O)c1cccc(CN2C(=O)N(Cc3cccc(C(=O)NCC)c3)[C@H](Cc3ccccc3)[C@H](O)[C@@H](O)[C@H]2Cc2ccccc2)c1 | 138 nM |  | 
CNC(=O)c1cccc(CN2C(=O)N(Cc3cccc(C(=O)NC)c3)[C@H](Cc3ccccc3)[C@H](O)[C@@H](O)[C@H]2Cc2ccccc2)c1 | 81 nM |  | 
O=C1N(Cc2cccc(Cn3cccn3)c2)[C@H](Cc2ccccc2)[C@H](O)[C@@H](O)[C@@H](Cc2ccccc2)N1Cc1ccc2[nH]ncc2c1 | 46 nM | 0.17 nM | 
O=C(Cn1cncn1)c1cccc(CN2C(=O)N(Cc3ccc4[nH]ncc4c3)[C@H](Cc3ccccc3)[C@H](O)[C@@H](O)[C@H]2Cc2ccccc2)c1 | 51 nM | 0.022 nM | Cmax [4]: 150 nM
Nc1cccc(CN2C(=O)N(Cc3cccc(N)c3)[C@H](Cc3ccccc3)[C@H](O)[C@@H](O)[C@H]2Cc2ccccc2)c1 [MOZENAVIR] | 130 nM |  | IC90 mutant/IC90 WT [2]: 10; IC90 mutant/IC90 WT [3]: 100; IC90 mutant/IC90 WT [5]: 49; IC90 mutant/IC90 WT [6]: 27
O=C1N(Cc2ccc3[nH]ncc3c2)[C@H](Cc2ccccc2)[C@H](O)[C@@H](O)[C@@H](Cc2ccccc2)N1Cc1ccc2[nH]ncc2c1 | 7 nM |  | 
O=C(Cn1nccn1)c1cccc(CN2C(=O)N(Cc3ccc4[nH]ncc4c3)[C@H](Cc3ccccc3)[C@H](O)[C@@H](O)[C@H]2Cc2ccccc2)c1 | 15 nM | 0.046 nM | 
O=C1N(Cc2cccc(O)c2)[C@H](Cc2ccccc2)[C@H](O)[C@@H](O)[C@@H](Cc2ccccc2)N1Cc1ccc2[nH]ncc2c1 | 36 nM | 0.045 nM | 
Nc1ccc(CN2C(=O)N(Cc3ccc4[nH]ncc4c3)[C@H](Cc3ccccc3)[C@H](O)[C@@H](O)[C@H]2Cc2ccccc2)cc1F | 7 nM | 0.036 nM | 
O=C1N(Cc2cccc(Cn3nccn3)c2)[C@H](Cc2ccccc2)[C@H](O)[C@@H](O)[C@@H](Cc2ccccc2)N1Cc1ccc2[nH]ncc2c1 | 32 nM | 0.081 nM | 
O=C(O)c1cccc(CN2C(=O)N(Cc3ccc4[nH]ncc4c3)[C@H](Cc3ccccc3)[C@H](O)[C@@H](O)[C@H]2Cc2ccccc2)c1 | 750 nM | 0.049 nM | 
O=C(Nc1ccccn1)c1cccc(CN2C(=O)N(Cc3ccc4[nH]ncc4c3)[C@H](Cc3ccccc3)[C@H](O)[C@@H](O)[C@H]2Cc2ccccc2)c1 | 5 nM | 0.051 nM | 
Nc1cc(CN2C(=O)N(Cc3ccc4[nH]ncc4c3)[C@H](Cc3ccccc3)[C@H](O)[C@@H](O)[C@H]2Cc2ccccc2)ccc1F | 14 nM | 0.018 nM | 
O=C(Cc1ccccn1)c1cccc(CN2C(=O)N(Cc3ccc4[nH]ncc4c3)[C@H](Cc3ccccc3)[C@H](O)[C@@H](O)[C@H]2Cc2ccccc2)c1 | 15 nM | 0.073 nM | Cmax [4]: 700 nM; IC90 mutant/IC90 WT [2]: 1; IC90 mutant/IC90 WT [3]: 5; IC90 mutant/IC90 WT [5]: 10
O=C1N(Cc2cccc(Cn3ccnn3)c2)[C@H](Cc2ccccc2)[C@H](O)[C@@H](O)[C@@H](Cc2ccccc2)N1Cc1ccc2[nH]ncc2c1 | 30 nM | 0.11 nM | 
O=C(Cn1cccn1)c1cccc(CN2C(=O)N(Cc3ccc4[nH]ncc4c3)[C@H](Cc3ccccc3)[C@H](O)[C@@H](O)[C@H]2Cc2ccccc2)c1 | 15 nM | 0.063 nM | 
Nc1ccc(CN2C(=O)N(Cc3ccc4[nH]ncc4c3)[C@H](Cc3ccccc3)[C@H](O)[C@@H](O)[C@H]2Cc2ccccc2)cc1-c1cc[nH]n1 | 22 nM | 0.025 nM | IC90 mutant/IC90 WT [2]: 2.2; IC90 mutant/IC90 WT [3]: 20; IC90 mutant/IC90 WT [5]: 2.1
O=C1N(Cc2ccc3ccccc3c2)[C@H](Cc2ccccc2)[C@H](O)[C@@H](O)[C@@H](Cc2ccccc2)N1Cc1ccc2ccccc2c1 | 3900 nM |  | 
O=C1N(Cc2cccc(-c3nc[nH]n3)c2)[C@H](Cc2ccccc2)[C@H](O)[C@@H](O)[C@@H](Cc2ccccc2)N1Cc1ccc2[nH]ncc2c1 | 24 nM | 0.041 nM | IC90 mutant/IC90 WT [2]: 3.3; IC90 mutant/IC90 WT [3]: 18; IC90 mutant/IC90 WT [5]: 3.8
Nc1ccc(CN2C(=O)N(Cc3ccc4[nH]ncc4c3)[C@H](Cc3ccccc3)[C@H](O)[C@@H](O)[C@H]2Cc2ccccc2)cc1-n1cccn1 | 6 nM | 0.045 nM | IC90 mutant/IC90 WT [2]: 3.3; IC90 mutant/IC90 WT [3]: 50; IC90 mutant/IC90 WT [5]: 70
O=C1N(Cc2ccc(F)c(NCc3nc4ccccc4[nH]3)c2)[C@H](Cc2ccccc2)[C@H](O)[C@@H](O)[C@@H](Cc2ccccc2)N1Cc1ccc2[nH]ncc2c1 | 30 nM | 0.028 nM | 

Structure (SMILES) | IC90 (MT2) | Ki [1] | other results
O=C(Nc1ccccn1)c1cccc(CN2C(=O)N(Cc3cccc(C(=O)Nc4ccccn4)c3)[C@H](Cc3ccccc3)[C@H](O)[C@@H](O)[C@H]2Cc2ccccc2)c1 | 2.8 nM |  | 
O=C(Cc1cccs1)c1cccc(CN2C(=O)N(Cc3ccc4[nH]ncc4c3)[C@H](Cc3ccccc3)[C@H](O)[C@@H](O)[C@H]2Cc2ccccc2)c1 | 18 nM | 0.23 nM | 
NC(=O)c1cc(CN2C(=O)N(Cc3ccc4[nH]ncc4c3)[C@H](Cc3ccccc3)[C@H](O)[C@@H](O)[C@H]2Cc2ccccc2)ccc1F | 14 nM | 0.018 nM | 
O=C1N(Cc2cccc(NCc3nc4ccccc4s3)c2)[C@H](Cc2ccccc2)[C@H](O)[C@@H](O)[C@@H](Cc2ccccc2)N1Cc1ccc2[nH]ncc2c1 | 5 nM | 0.059 nM | IC90 mutant/IC90 WT [2]: 3.3; IC90 mutant/IC90 WT [3]: 20; IC90 mutant/IC90 WT [5]: 25
O=C(Cn1ccnn1)c1cccc(CN2C(=O)N(Cc3ccc4[nH]ncc4c3)[C@H](Cc3ccccc3)[C@H](O)[C@@H](O)[C@H]2Cc2ccccc2)c1 | 30 nM | 0.021 nM | 
Nc1ccc(CN2C(=O)N(Cc3ccc4[nH]ncc4c3)[C@H](Cc3ccccc3)[C@H](O)[C@@H](O)[C@H]2Cc2ccccc2)cc1-n1nccn1 | 12 nM | 0.059 nM | 
O=C1N[C@H](Cc2ccccc2)[C@H](O)[C@@H](O)[C@@H](Cc2ccccc2)N1Cc1ccc2[nH]ncc2c1 | 550 nM |  | 
Cc1ccc(NC(=O)c2cccc(CN3C(=O)N(Cc4ccc5[nH]ncc5c4)[C@H](Cc4ccccc4)[C@H](O)[C@@H](O)[C@H]3Cc3ccccc3)c2)nc1 | 4 nM | 0.048 nM | Cmax [4]: < 50 nM
O=C1N(Cc2cccc(NCc3nc4ccccc4[nH]3)c2)[C@H](Cc2ccccc2)[C@H](O)[C@@H](O)[C@@H](Cc2ccccc2)N1Cc1ccc2[nH]ncc2c1 | 63 nM | 0.016 nM | IC90 mutant/IC90 WT [2]: 1; IC90 mutant/IC90 WT [3]: 3
Cc1ccc(CN2C(=O)N(Cc3ccc4[nH]ncc4c3)[C@H](Cc3ccccc3)[C@H](O)[C@@H](O)[C@H]2Cc2ccccc2)cc1N | 15 nM | 0.05 nM | 
NC(=O)c1cccc(CN2C(=O)N(Cc3cccc(C(N)=O)c3)[C@H](Cc3ccccc3)[C@H](O)[C@@H](O)[C@H]2Cc2ccccc2)c1 | 709 nM |  | 
O=C1N(Cc2cccc(CCO)c2)[C@H](Cc2ccccc2)[C@H](O)[C@@H](O)[C@@H](Cc2ccccc2)N1Cc1ccc2[nH]ncc2c1 | 17 nM | 0.05 nM | 
Cc1cccc(NC(=O)c2cccc(CN3C(=O)N(Cc4ccc5[nH]ncc5c4)[C@H](Cc4ccccc4)[C@H](O)[C@@H](O)[C@H]3Cc3ccccc3)c2)n1 | 3 nM | 0.04 nM | 
COC(=O)Cc1cccc(CN2C(=O)N(Cc3ccc4[nH]ncc4c3)[C@H](Cc3ccccc3)[C@H](O)[C@@H](O)[C@H]2Cc2ccccc2)c1 | 32 nM | 0.11 nM | 
Nc1ccc(CN2C(=O)N(Cc3ccc4[nH]ncc4c3)[C@H](Cc3ccccc3)[C@H](O)[C@@H](O)[C@H]2Cc2ccccc2)cc1-n1ccnn1 | 38 nM | 0.034 nM | 
O=C(Nc1nccs1)c1cccc(CN2C(=O)N(Cc3cccc(C(=O)Nc4nccs4)c3)[C@H](Cc3ccccc3)[C@H](O)[C@@H](O)[C@H]2Cc2ccccc2)c1 | 4.2 nM |  | 
O=C1N(Cc2ccc3[nH]ncc3c2)[C@H](CCc2ccccc2)[C@@H](O)[C@@H](Cc2ccccc2)N1Cc1ccc2[nH]ncc2c1 | 6 nM | 0.023 nM | 
CN(C)c1cccc(CN2C(=O)N(Cc3ccc4[nH]ncc4c3)[C@H](Cc3ccccc3)[C@H](O)[C@@H](O)[C@H]2Cc2ccccc2)c1 | 39 nM | 0.23 nM | 
Nc1ccc(CN2C(=O)N(Cc3ccc4[nH]ncc4c3)[C@H](Cc3ccccc3)[C@H](O)[C@@H](O)[C@H]2Cc2ccccc2)cc1-n1cncn1 | 35 nM | 0.029 nM | Cmax [4]: 500 nM; IC90 mutant/IC90 WT [2]: 1; IC90 mutant/IC90 WT [3]: 20; IC90 mutant/IC90 WT [5]: 9
N=C(NO)c1cccc(CN2C(=O)N(Cc3cccc(/C(N)=N/O)c3)[C@H](CCc3ccccc3)[C@@H](O)[C@H]2Cc2ccccc2)c1 | 49 nM |  | 
NC(=O)c1cccc(CN2C(=O)N(Cc3cccc(C(N)=O)c3)[C@H](Cc3ccccc3)[C@H](O)[C@H]2CCc2ccccc2)c1 | 35 nM |  | 
O=C(Nc1nc2ccccc2[nH]1)c1cccc(CN2C(=O)N(Cc3cccc(C(=O)Nc4nc5ccccc5[nH]4)c3)[C@H](Cc3ccccc3)[C@H](O)[C@@H](O)[C@H]2Cc2ccccc2)c1 | 5.1 nM |  | 
